Source: ChEMBL document CHEMBL2346522, “Rational design of apoptosis signal-regulating kinase 1 inhibitors: discovering novel structural scaffold” (Eur J Med Chem, 2013)

Legend:
[1] = biological target: T1, Mitogen-activated protein kinase kinase kinase 5 (Homo sapiens, UniProt Q99683); experiment: Inhibition of human ASK1 using MBP as substrate incubated for 10 mins prior to ATP addition measured after 20 mins by liquid scintillation counting analysis
T1 sequence (Q99683 whole entry): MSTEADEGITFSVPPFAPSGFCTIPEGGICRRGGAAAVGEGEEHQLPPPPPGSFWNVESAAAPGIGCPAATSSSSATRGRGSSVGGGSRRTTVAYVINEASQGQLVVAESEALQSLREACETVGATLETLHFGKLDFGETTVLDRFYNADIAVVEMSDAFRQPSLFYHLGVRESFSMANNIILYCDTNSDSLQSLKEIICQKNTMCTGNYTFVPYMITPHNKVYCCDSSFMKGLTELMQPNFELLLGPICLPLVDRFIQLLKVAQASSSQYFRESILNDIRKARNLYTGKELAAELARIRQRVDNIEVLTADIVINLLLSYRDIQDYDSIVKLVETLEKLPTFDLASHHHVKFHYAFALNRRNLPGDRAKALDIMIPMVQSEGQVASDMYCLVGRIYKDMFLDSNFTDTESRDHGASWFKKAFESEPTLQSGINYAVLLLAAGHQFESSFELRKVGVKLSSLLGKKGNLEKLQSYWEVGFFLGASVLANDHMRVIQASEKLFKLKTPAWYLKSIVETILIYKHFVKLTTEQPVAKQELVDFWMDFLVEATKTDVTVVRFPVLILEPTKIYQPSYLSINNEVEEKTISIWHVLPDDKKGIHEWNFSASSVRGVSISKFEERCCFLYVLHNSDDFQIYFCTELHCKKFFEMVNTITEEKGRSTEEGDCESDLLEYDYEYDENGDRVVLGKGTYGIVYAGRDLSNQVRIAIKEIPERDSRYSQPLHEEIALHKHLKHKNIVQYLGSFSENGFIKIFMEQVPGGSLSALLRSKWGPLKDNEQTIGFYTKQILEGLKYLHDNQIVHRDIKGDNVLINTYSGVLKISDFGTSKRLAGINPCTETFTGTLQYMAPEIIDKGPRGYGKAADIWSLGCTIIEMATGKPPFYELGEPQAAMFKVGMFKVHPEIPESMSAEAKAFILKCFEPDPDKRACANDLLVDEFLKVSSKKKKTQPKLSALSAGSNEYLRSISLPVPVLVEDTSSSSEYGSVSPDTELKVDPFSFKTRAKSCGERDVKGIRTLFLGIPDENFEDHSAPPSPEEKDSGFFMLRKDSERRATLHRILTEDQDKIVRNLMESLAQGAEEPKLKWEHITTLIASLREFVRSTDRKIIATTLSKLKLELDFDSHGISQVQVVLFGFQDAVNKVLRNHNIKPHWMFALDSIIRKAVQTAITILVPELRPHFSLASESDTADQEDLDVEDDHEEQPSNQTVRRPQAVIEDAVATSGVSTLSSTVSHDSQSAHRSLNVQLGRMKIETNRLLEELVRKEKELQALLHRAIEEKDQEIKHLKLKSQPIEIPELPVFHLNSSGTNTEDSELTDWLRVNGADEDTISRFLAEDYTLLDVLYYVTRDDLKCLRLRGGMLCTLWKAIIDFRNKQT
Method in brief: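 Inhibitor added from a DMSO stock is incubated with enzyme on ice for 10 min. The reaction is started with ATP plus MgCl₂ in MOPS pH 7.2, and labeled and unlabeled ATP are combined.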

[2] = biological target: Casein kinase II (Homo sapiens) (UniProt P67870+P68400+P19784); experiment: Inhibition of human CK2 using RRRDDDSDDD as substrate assessed as residual activity at 10 uM incubated for 10 mins prior to ATP addition measured after 20 mins by liquid scintillation counting analysis; assay type: protein-complex assay
[3] = biological target: Mitogen-activated protein kinase 10 (Homo sapiens) (UniProt P53779); experiment: Inhibition of human JNK3 using JNK3tide as substrate assessed as residual activity at 10 uM incubated for 10 mins prior to ATP addition measured after 20 mins by liquid scintillation counting analysis
Mitogen-activated protein kinase 10 (Homo sapiens), sequence (P53779 whole entry): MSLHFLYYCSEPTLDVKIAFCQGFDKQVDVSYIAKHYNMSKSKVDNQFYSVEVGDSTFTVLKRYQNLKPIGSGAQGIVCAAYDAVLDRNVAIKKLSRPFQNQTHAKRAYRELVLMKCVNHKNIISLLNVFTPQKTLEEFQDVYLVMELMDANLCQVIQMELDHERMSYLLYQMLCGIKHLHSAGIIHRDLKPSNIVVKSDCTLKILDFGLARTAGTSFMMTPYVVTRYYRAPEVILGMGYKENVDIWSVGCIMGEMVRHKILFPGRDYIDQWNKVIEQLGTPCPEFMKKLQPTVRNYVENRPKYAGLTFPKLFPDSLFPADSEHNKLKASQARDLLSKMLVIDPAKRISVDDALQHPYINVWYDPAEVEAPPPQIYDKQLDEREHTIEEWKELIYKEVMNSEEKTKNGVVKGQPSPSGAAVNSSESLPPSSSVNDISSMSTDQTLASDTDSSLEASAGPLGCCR

[4] = biological target: Angiopoietin-1 receptor (Homo sapiens) (UniProt Q02763); experiment: Inhibition of human Tie2 using TK substrate 2 as substrate assessed as residual activity at 10 uM incubated for 10 mins prior to ATP addition measured after 20 mins by liquid scintillation counting analysis
Angiopoietin-1 receptor (Homo sapiens), sequence (Q02763 whole entry): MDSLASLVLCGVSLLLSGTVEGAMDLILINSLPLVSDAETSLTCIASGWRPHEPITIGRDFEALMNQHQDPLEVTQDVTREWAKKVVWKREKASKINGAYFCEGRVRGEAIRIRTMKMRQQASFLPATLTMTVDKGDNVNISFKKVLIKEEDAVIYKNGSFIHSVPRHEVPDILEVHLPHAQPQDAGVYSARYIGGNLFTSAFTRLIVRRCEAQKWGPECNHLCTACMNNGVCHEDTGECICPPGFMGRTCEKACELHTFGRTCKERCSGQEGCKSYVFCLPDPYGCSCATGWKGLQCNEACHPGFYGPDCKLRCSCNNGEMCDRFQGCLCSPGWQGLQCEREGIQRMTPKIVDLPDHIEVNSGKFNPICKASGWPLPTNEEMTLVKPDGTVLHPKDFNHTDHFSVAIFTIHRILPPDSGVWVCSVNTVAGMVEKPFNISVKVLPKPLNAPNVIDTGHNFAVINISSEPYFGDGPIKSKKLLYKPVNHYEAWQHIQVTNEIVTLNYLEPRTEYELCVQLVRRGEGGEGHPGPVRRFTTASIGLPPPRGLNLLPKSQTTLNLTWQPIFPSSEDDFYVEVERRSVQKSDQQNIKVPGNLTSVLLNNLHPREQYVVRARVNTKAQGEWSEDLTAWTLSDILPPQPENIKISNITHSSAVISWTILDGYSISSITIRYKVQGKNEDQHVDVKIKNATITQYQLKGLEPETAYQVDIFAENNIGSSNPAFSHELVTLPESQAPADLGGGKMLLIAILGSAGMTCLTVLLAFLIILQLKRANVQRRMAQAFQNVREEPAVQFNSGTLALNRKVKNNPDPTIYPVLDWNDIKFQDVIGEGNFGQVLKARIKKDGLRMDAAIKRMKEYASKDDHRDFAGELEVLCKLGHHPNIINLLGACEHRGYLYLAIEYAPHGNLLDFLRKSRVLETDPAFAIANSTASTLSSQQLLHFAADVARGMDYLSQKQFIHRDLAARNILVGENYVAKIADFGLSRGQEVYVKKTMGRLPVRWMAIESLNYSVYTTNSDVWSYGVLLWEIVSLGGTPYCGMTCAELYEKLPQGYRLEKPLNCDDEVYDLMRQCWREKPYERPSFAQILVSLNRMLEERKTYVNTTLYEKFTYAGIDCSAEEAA

[5] = biological target: Fibroblast growth factor receptor 1 (Homo sapiens) (UniProt P11362); experiment: Inhibition of human FGFR1 using IGF-IRtide (12 to 527) as substrate assessed as residual activity at 10 uM incubated for 10 mins prior to ATP addition measured after 20 mins by liquid scintillation counting analysis
Fibroblast growth factor receptor 1 (Homo sapiens), sequence (P11362 22-822 limits assumed): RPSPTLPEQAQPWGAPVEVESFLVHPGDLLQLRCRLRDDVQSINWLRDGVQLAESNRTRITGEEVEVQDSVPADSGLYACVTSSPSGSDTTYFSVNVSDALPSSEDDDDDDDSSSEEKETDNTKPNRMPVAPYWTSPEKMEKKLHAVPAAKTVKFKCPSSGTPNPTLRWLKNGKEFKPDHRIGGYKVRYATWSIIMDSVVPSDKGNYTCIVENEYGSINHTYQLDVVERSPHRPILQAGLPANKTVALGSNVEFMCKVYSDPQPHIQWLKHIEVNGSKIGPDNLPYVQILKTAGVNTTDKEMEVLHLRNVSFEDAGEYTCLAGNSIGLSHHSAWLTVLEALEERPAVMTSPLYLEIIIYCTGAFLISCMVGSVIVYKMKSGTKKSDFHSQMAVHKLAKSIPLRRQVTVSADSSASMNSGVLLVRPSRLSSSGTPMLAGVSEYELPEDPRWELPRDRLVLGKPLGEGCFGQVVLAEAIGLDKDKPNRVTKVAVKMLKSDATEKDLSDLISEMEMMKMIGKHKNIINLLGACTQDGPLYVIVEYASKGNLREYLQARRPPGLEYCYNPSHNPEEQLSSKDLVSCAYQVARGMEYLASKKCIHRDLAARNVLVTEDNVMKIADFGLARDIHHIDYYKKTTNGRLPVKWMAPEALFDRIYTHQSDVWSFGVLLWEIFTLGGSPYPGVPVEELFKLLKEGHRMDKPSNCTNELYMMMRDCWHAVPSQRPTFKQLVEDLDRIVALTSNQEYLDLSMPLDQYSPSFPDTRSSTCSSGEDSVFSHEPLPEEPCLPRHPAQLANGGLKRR

[6] = biological target: Hepatocyte growth factor receptor (Homo sapiens) (UniProt P08581); experiment: Inhibition of human HGFR using KKKSPGEYVNIEFG as substrate assessed as residual activity at 10 uM incubated for 10 mins prior to ATP addition measured after 20 mins by liquid scintillation counting analysis
Hepatocyte growth factor receptor (Homo sapiens), sequence (P08581 whole entry): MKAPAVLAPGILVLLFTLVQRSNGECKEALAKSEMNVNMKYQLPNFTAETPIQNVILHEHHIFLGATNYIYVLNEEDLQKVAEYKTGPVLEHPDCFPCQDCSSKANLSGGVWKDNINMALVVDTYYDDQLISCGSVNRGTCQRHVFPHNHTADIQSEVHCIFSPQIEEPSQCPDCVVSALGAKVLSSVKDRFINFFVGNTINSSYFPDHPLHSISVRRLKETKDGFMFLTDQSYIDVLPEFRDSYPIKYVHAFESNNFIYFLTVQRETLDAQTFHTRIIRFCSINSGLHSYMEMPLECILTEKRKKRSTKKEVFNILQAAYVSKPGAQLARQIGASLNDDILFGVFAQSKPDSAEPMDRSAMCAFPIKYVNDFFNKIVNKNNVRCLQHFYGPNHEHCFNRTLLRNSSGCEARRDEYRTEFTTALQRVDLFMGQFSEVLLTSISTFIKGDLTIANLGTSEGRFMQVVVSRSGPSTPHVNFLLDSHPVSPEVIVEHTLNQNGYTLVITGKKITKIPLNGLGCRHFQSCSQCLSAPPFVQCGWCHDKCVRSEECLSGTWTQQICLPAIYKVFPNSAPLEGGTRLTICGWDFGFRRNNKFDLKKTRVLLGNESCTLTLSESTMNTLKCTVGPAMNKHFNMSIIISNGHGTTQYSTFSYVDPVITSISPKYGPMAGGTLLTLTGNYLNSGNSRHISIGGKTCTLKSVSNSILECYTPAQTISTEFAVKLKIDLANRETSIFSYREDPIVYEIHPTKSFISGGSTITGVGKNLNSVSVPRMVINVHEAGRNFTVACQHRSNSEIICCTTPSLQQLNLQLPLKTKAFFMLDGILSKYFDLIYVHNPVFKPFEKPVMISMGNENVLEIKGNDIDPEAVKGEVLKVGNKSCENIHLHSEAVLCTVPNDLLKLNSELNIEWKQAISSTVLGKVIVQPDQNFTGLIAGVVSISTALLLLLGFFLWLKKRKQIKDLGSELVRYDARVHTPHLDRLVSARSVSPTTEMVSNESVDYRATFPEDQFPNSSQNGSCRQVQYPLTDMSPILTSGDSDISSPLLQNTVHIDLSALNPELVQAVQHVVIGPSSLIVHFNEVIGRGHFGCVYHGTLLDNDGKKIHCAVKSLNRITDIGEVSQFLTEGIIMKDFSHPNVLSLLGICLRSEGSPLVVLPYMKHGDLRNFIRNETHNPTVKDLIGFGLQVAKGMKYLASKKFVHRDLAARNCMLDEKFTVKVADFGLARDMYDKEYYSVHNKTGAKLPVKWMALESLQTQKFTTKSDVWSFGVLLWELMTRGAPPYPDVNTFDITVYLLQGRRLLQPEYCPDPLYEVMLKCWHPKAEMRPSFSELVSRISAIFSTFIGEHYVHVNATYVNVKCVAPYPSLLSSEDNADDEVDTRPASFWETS

[7] = biological target: T2, Aurora kinase A (Homo sapiens) (UniProt O14965); experiment: Inhibition of human Aurora A using Kemptide as substrate assessed as residual activity at 10 uM incubated for 10 mins prior to ATP addition measured after 20 mins by liquid scintillation counting analysis
T2 sequence (whole entry): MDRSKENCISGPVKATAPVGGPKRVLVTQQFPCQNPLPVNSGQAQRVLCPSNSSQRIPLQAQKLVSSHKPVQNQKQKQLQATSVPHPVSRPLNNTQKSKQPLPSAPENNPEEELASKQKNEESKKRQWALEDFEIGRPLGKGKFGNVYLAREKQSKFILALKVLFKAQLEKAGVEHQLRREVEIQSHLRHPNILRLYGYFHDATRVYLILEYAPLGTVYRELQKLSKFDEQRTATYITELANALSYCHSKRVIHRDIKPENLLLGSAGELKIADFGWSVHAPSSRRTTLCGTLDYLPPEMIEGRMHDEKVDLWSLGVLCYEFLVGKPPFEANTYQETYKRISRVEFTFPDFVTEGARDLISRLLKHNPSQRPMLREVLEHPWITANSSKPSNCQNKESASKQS

[8] = biological target: T3, Mitogen-activated protein kinase kinase kinase 5 (Homo sapiens) (UniProt Q99683); experiment: Inhibition of human ASK1 using MBP as substrate assessed as residual activity at 10 uM incubated for 10 mins prior to ATP addition measured after 20 mins by liquid scintillation counting analysis
T3 sequence (whole entry): T1 sequence (Q99683 whole entry)

[9] = biological target: T1, Mitogen-activated protein kinase kinase kinase 5; experiment: Competitive inhibition of human ASK1 using MBP as substrate incubated for 10 mins prior to ATP addition measured after 20 mins by Lineweaver-Burk plot analysis
Method in brief: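 ASK1 activity with MBP substrate and γ-³²P-ATP. Enzyme and substrate sit in MOPS pH 7.2 buffer (EGTA, EDTA, DTT, BSA, β-glycerophosphate). Inhibitor from a DMSO stock is pre-mixed with them on ice for 10 min. The reaction starts with ATP/MgCl₂. Substrate concentration curves are run at several inhibitor levels, in triplicate, and analysed by Lineweaver–Burk linearized plots.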

| Compound | IC50 [1] [nM] | further results |
| --- | --- | --- |
| O=C1NC(=S)S/C1=C\c1cccnc1 | > 33000 | – |
| CCCC(C(=O)O)N1C(=O)/C(=C/c2ccc(-c3ccc(Cl)c(Cl)c3)o2)SC1=S (configuration not stated) | 3900 | – |
| O=C(O)CCCN1C(=O)/C(=C/c2ccc(-c3ccc(Br)cc3)o2)SC1=S | 200 | Activity [2]: 28%; Activity [3]: 92%; Activity [4]: 28%; Activity [5]: 10%; Activity [6]: 51%; Activity [7]: 100%; Activity [8]: 3% |
| CCc1ccc(-c2ccc(/C=C3\SC(=S)N(C(CC(=O)O)C(=O)O)C3=O)o2)cc1 (configuration not stated) | 1800 | – |
| O=C(O)CCCCCN1C(=O)/C(=C/c2ccc(-c3cccc(C(F)(F)F)c3)o2)SC1=S | 500 | – |
| O=C1/C(=C/c2ccc(-c3ccc(Cl)c(Cl)c3)o2)SC(=S)N1c1ccc(F)cc1 | > 33000 | – |
| O=C(O)CC(C(=O)O)N1C(=O)/C(=C/c2ccc(-c3c(Cl)cccc3Cl)o2)SC1=S (configuration not stated) | 1000 | – |
| O=C1NC(=S)S/C1=C\c1ccc(-c2ccccc2[N+](=O)[O-])o1 | > 33000 | – |
| O=C1/C(=C/c2ccc(-c3ccc(Br)cc3)o2)SC(=S)N1c1cccc(O)c1 | 2000 | – |
| O=C(O)CCN1C(=O)/C(=C/c2ccc(-c3ccc([N+](=O)[O-])cc3)o2)SC1=S | 650 | – |
| CSCCC(C(=O)O)N1C(=O)/C(=C/c2ccc(-c3ccc(Cl)c(Cl)c3)o2)SC1=S (configuration not stated) | 750 | – |
| O=C(O)C(Cc1ccccc1)N1C(=O)/C(=C/c2ccncc2)SC1=S (configuration not stated) | > 33000 | – |
| O=C(O)CCCN1C(=O)/C(=C/c2ccc(-c3c(Cl)cccc3Cl)o2)SC1=S | 500 | – |
| O=C(O)CCCN1C(=O)/C(=C/c2ccc(-c3ccccc3Cl)o2)SC1=S | 300 | Activity [2]: 15%; Activity [3]: 41%; Activity [4]: 22%; Activity [5]: 16%; Activity [6]: 25%; Activity [7]: 14%; Activity [8]: 3.5% |
| O=C(O)c1ccc(N2C(=O)/C(=C/c3cccnc3)SC2=S)cc1 | > 33000 | – |
| O=C(O)CCCCCN1C(=O)/C(=C/c2ccc(-c3ccc(Br)cc3)o2)SC1=S | 200 | Activity [2]: 34%; Activity [3]: 65%; Activity [4]: 46%; Activity [5]: 5%; Activity [6]: 7%; Activity [7]: 21%; Activity [8]: 3% |
| O=C(O)CCN1C(=O)/C(=C/c2ccc(-c3ccccc3Cl)o2)SC1=S | 750 | – |
| O=C(O)CCCN1C(=O)/C(=C/c2ccc(-c3cccc(Cl)c3)o2)SC1=S | 350 | – |
| O=C(O)CC(C(=O)O)N1C(=O)/C(=C/c2ccc(-c3ccc(Br)cc3)o2)SC1=S (configuration not stated) | 2800 | – |
| CC(C(=O)O)N1C(=O)/C(=C/c2ccc(-c3ccc(Cl)c(Cl)c3)o2)SC1=S (configuration not stated) | 650 | Activity [2]: 34%; Activity [3]: 46%; Activity [4]: 29%; Activity [5]: 88%; Activity [6]: 65%; Activity [7]: 14%; Activity [8]: 3%; Ki [9]: 340 nM |
| CCCC(C(=O)O)N1C(=O)/C(=C/c2ccc(-c3ccc([N+](=O)[O-])cc3)o2)SC1=S (configuration not stated) | 1800 | – |

| Compound | IC50 [1] [nM] | further results |
| --- | --- | --- |
| O=C(O)CN1C(=O)/C(=C/c2ccc(-c3ccccc3F)o2)SC1=S | 3000 | – |
| CCC(C(=O)O)N1C(=O)/C(=C/c2ccc(-c3cc(Cl)ccc3Cl)o2)SC1=S (configuration not stated) | 500 | – |
| O=C(O)CCCCCN1C(=O)/C(=C/c2ccc(-c3ccccc3Cl)o2)SC1=S | 500 | – |
| O=C(O)CN1C(=O)/C(=C/c2ccncc2)SC1=S | > 33000 | – |
| CCC(C(=O)O)N1C(=O)/C(=C/c2ccc(-c3ccc(Br)cc3)o2)SC1=S (configuration not stated) | 500 | – |
| CCCC(C(=O)O)N1C(=O)/C(=C/c2ccc(-c3ccc(Br)cc3)o2)SC1=S (configuration not stated) | 500 | – |
| O=C(O)CCN1C(=O)/C(=C/c2ccc(-c3cccc(Cl)c3)o2)SC1=S | 1000 | – |
| O=C(O)CCN1C(=O)/C(=C/c2ccc(-c3ccccc3F)o2)SC1=S | 300 | Activity [2]: 56%; Activity [3]: 87%; Activity [4]: 44%; Activity [5]: 22%; Activity [6]: 32%; Activity [7]: 39%; Activity [8]: 2.5% |
| CCOC(=O)c1ccc(-c2ccc(/C=C3\SC(=S)N(C(CC(=O)O)C(C)=O)C3=O)o2)cc1 (configuration not stated) | 800 | – |
| COC(=O)c1ccc(/C=C2\SC(=S)N(c3ccc(O)c(C(=O)O)c3)C2=O)cc1 | > 33000 | – |
| O=C(O)CN1C(=O)/C(=C/c2ccco2)SC1=S | > 33000 | – |
| COC(=O)CCCN1C(=O)/C(=C/c2ccc(-c3ccccc3F)o2)SC1=S | > 33000 | – |
| O=C(O)CN1C(=O)/C(=C/c2ccc(-c3ccccc3Cl)o2)SC1=S | 1250 | – |
| COC(=O)CCCN1C(=O)/C(=C/c2ccc(-c3ccc(Br)cc3)o2)SC1=S | > 33000 | – |
| O=C(O)CCCN1C(=O)/C(=C/c2ccc(-c3cc(Cl)ccc3Cl)o2)SC1=S | 350 | – |
| O=C1/C(=C/c2ccc(Cl)cc2Cl)SC(=S)N1Nc1ccccc1 | > 33000 | – |
| O=C1NC(=S)S/C1=C\c1cccc(Br)c1 | > 33000 | – |
| O=C(O)CCCN1C(=O)/C(=C/c2ccc(-c3ccccc3F)o2)SC1=S | 3000 | – |
| O=C1/C(=C/c2ccco2)SC(=S)N1c1cccnc1 | > 33000 | – |
| CCC(C(=O)O)N1C(=O)/C(=C/c2ccc(-c3cccc(Cl)c3)o2)SC1=S (configuration not stated) | 750 | – |
